Measurements taken from ChEMBL document CHEMBL1140114, “Antitumor compounds based on a natural product consensus pharmacophore” (J Med Chem, 2008).
Active and inactive are the calls of the source. No cut-off for these calls is given here.

Tests used:
[1] = test system: PC-3; assay: Cytotoxicity against human PC3 cells after 72 hrs by XTT colorimetric assay; format: functional, cell-based; conditions: PC-3, 72 h
Summary of the method: (§1)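 Seven-line tumour panel run with an XTT colorimetric cytotoxicity read-out; IC50 values estimated from the XTT data. Tissue origins: A549 lung carcinoma, MCF-7 breast cancer, OVCAR-3 ovarian cancer, PC-3 prostate cancer, WiDr colorectal cancer.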

[2] = test system: OVCAR-3; assay: Cytotoxicity against human OVCAR-3 cells after 72 hrs by XTT colorimetric assay; format: functional, cell-based; conditions: OVCAR-3, 72 h; summary of the method: as §1
[3] = test system: WiDr; assay: Cytotoxicity against human WiDr cells after 72 hrs by XTT colorimetric assay
[4] = test system: A549; assay: Cytotoxicity against human A549 cells after 72 hrs by XTT colorimetric assay; format: functional, cell-based; conditions: A549, 72 h; summary of the method: as §1
[5] = test system: MCF7; assay: Cytotoxicity against human MCF7 cells after 72 hrs by XTT colorimetric assay; format: functional, cell-based; conditions: MCF7, 72 h; summary of the method: as §1
[6] = test system: A549; assay: Cytotoxicity against human A549 cells at 5 uM after 72 hrs by XTT colorimetric assay; format: functional
Summary of the method: (§2)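 Initial screen on a five-line panel (A549, COS-7, MCF-7, WiDr, NIH3T3). Compounds were tested at concentrations up to 5 µM. Read-out was percent inhibition of cell growth at the highest concentration, 5 µM.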

[7] = test system: MCF7; assay: Cytotoxicity against human MCF7 cells at 5 uM after 72 hrs by XTT colorimetric assay; format: functional; summary of the method: as §2
[8] = test system: JVM-2; assay: Cytotoxicity against human JVM2 cells after 72 hrs by XTT colorimetric assay; format: functional, cell-based; conditions: JVM-2, 72 h
Summary of the method: (§3)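 Mantle cell lymphoma lines (JeKo-1, JVM-2), screened within a seven-line human tumour panel. Viability read out by XTT colorimetric cytotoxicity assay, with IC50 estimated from the resulting growth inhibition data.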

[9] = Cytotoxicity against human JeKo1 cells after 72 hrs by XTT colorimetric assay; format: functional, cell-based; conditions: JeKo-1, 72 h; summary of the method: as §3
[10] = test system: A549; assay: Cytotoxicity against human A549 cells upto 5 uM after 72 hrs by XTT colorimetric assay; format: functional, cell-based; summary of the method: as §2
[11] = test system: NIH3T3; assay: Cytotoxicity against mouse NIH3T3 cells upto 5 uM after 72 hrs by XTT colorimetric assay; format: cell-based; conditions: nih3t3, 72 h; summary of the method: as §2
[12] = test system: WiDr; assay: Cytotoxicity against human WiDr cells upto 5 uM after 72 hrs by XTT colorimetric assay; format: functional, cell-based; summary of the method: as §2
[13] = Cytotoxicity against african green monkey COS7 cells upto 5 uM after 72 hrs by XTT colorimetric assay; format: cell-based; conditions: chlorocebus aethiops, cos-7, 72 h; summary of the method: as §2
[14] = test system: MCF7; assay: Cytotoxicity against human MCF7 cells upto 5 uM after 72 hrs by XTT colorimetric assay; format: functional, cell-based; summary of the method: as §2

Row | Compound | IC50 [1] | IC50 [2] | IC50 [3] | IC50 [4] | IC50 [5] | further results
1 | CC[C@H](O)[C@@H](C)[C@H]1O[C@@H]1C[C@H](C)/C=C/C=C(\C)[C@H]1OC(=O)C[C@H](O)CC[C@@](C)(O)[C@@H](OC(C)=O)CC[C@@H]1C [PLADIENOLIDE B] | 2.3 nM | 0.4 nM | 0.86 nM | 1.4 nM | 0.4 nM | 
2 | CC(=O)O[C@@H](C)/C=C\C(=O)N[C@H]1CC[C@@H](COC(=O)OC[C@@H]2C[C@]3(CO3)CC(C)(C)O2)CC1 |  |  |  |  |  | Activity [6]: 10%; Activity [7]: 10%
3 | CC(=O)O[C@@H](C)/C=C\C(=O)N[C@H]1CC[C@@H](C/C=C(C)/C=C/[C@@H]2C[C@]3(CO3)CC(C)(C)O2)CC1 | 2120 nM | 1980 nM | 2030 nM | 4650 nM | 2290 nM | IC50 [8]: 130 nM; IC50 [9]: 100 nM
4 | CC(=O)O[C@@H](C)/C=C\C(=O)N[C@H]1CC[C@@H](CNC(=O)OC[C@@H]2C[C@]3(CO3)CC(C)(C)O2)CC1 |  |  |  |  |  | Activity [10]: inactive; Activity [11]: Not Active; Activity [12]: inactive; Activity [13]: Not Active; Activity [14]: inactive
5 | CC(=O)O[C@@H](C)/C=C\C(=O)N[C@@H]1C[C@H](C)[C@H](C/C=C(C)/C=C/[C@H]2O[C@](C)(O)C[C@@]3(CO3)[C@@H]2O)O[C@@H]1C |  |  |  | 1.3 nM | 1.8 nM | 
